From PubChem BioAssay
SENP6 block: inhibitors of human SENP6 protease; Q9GZR1; Recombinant SENP6 catalytic domain, aminoluciferin luminescence; inhibition, % at 10 µM; actives 1.8% (n = 330,000); AID 2599;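 active means inhibition above about 50% at the single tested dose, limit read from the data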
Apaf1 inhib: inhibitors of human Apaf-1 apoptosome; inhibition, % at 20 µM; O14727; reconstituted apoptosome caspase-3 activity, DEVD-Rh110 fluorescence; actives 0.71% (n = 330,000); active means inhibition of at least 40% at 20 µM
Target sequence (O14727 whole entry, looked up): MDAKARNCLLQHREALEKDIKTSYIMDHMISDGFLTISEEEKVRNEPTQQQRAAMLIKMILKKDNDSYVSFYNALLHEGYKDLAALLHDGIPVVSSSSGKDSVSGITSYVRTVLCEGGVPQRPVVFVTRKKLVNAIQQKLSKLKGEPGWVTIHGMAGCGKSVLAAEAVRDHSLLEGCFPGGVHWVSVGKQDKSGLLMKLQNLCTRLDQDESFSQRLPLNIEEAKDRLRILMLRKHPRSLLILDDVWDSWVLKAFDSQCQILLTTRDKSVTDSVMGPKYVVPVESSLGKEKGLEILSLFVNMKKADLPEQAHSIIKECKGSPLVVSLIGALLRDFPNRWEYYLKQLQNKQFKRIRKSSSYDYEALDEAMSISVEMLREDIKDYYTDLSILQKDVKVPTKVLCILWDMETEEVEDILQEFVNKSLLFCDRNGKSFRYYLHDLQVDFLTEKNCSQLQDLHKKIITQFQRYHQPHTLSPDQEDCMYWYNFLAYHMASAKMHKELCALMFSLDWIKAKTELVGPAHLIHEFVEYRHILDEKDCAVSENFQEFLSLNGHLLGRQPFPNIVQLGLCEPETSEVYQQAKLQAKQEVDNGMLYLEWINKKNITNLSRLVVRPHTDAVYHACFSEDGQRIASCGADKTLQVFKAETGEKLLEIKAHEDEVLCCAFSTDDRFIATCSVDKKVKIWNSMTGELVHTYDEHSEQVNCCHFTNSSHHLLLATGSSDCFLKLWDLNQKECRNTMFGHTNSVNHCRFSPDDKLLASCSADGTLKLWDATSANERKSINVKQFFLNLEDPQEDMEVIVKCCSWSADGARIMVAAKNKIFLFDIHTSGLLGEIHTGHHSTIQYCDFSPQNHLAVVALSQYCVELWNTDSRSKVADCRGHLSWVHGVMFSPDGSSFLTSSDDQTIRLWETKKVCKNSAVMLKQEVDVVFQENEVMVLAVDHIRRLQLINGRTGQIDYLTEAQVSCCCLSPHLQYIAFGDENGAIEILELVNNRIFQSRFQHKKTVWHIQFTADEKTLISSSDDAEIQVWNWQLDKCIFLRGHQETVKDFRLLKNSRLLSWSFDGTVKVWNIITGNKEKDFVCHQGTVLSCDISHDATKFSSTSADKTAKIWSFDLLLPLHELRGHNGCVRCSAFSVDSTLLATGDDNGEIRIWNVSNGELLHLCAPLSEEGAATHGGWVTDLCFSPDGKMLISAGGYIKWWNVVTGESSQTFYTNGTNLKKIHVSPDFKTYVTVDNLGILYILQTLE
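System: Apoptosome proteins | Medium: Hepes pH 7.5 with detergent and BSA | Also added: Cytochrome c trigger plus (Z-DEVD)2-Rh110 caspase-3 substrate | Incubation: 30 min compound preincubation, 50 min activation, room temperature | Detection: Rhodamine 110 fluorescence at Ex 480/Em 540 nm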
SENP8 block-1: SENP8 (human) protease inhibition; Q96LD8; recombinant SENP8, Nedd8 substrate fluorescence; inhibition, % at 20 µM; actives 0.64% (n = 360,000); in the data active means inhibition mostly above about 40%, no sharp cut-off; inactive means mostly below about 27%
SENP7 inh: SENP7 protease inhibition | recombinant SENP7, Z-RLRGG-aminoluciferin luminescence, 40 min | inhibition, % at 5 µM | actives 1.5% (n = 330,000) | AID 434973 | Q9BQF6;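 active means inhibition above about 50% at the single test dose, limit read from the data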
UBC13 inh: inhibitors of human UBC13 polyubiquitin chain formation; P61088; TR-FRET; inhibition, % at 20 µM; actives 0.47% (n = 330,000); AID 485273; in the data active means inhibition above about 45%, passing the limit was not always enough
SENP8 block-2: inhibitors of human SENP8 protease; Q96LD8; purified SENP8, Z-RLRGG-aminoluciferin cleavage, luminescence; inhibition, % at 10 µM; actives 1.2% (n = 330,000); AID 2540; in the data active means inhibition above about 50%
Of the large screens only hits and unclear results are named; the others gave an inactive call; ! = a repeat was not active. In the library only some 3.1% were active in any assay of this set; here they are far more common.

O=C(c1cccc(S(=O)(=O)N2CCN(c3ccc(F)cc3)CC2)c1)N1CCCCCCC1	Apaf1 inhib 41.8
CCN(CC)c1ccc2cc(-c3nc4ccccc4[nH]3)c(=O)oc2c1	SENP6 block 69.2, SENP7 inh 95.5, SENP8 block-2 51.2
CC1(C(=O)NS(=O)(=O)c2ccc(C#N)cc2)CCN1C(=O)Cc1ccc(-c2ccccc2)cc1 (stereo not drawn)	none (no result: SENP6 block, Apaf1 inhib, SENP7 inh, UBC13 inh, SENP8 block-2)
N#CCCN(Cc1ccccc1)C(C(=O)NC1CCCCC1)c1cc2ccccc2o1 (stereo not drawn)	none (no result: SENP6 block, Apaf1 inhib, SENP7 inh, UBC13 inh, SENP8 block-2)
CCc1ccc2c(c1)c(N=NC1=NC(=O)CS1)c(O)n2C	SENP8 block-1 40.1
CC1CCc2c(sc3ncn(CC(=O)N=Nc4c(O)[nH]c5ccccc45)c(=O)c23)C1 (stereo not drawn)	SENP8 block-1 44
C=CCN1C(=O)/C(=C\C=C2\N(C)c3ccccc3C2(C)C)SC1=S	SENP8 block-1 56
CC1=NN(c2ccccc2)C(=O)/C1=C\c1cc(C)n(-c2cccnc2)c1C	SENP8 block-1 42
COc1ccc(OCCN2CCC(C(=O)NC(c3ccc(Cl)cc3)c3ncccc3C)CC2)cc1 (stereo not drawn)	none (no result: SENP6 block, Apaf1 inhib, SENP7 inh, UBC13 inh, SENP8 block-2)
Cc1cc(C(=O)Nc2ccc(S(=O)(=O)N3CCCC3)cc2)no1	none
COC(=O)c1cc(COc2ccc3c4c(c(=O)oc3c2)CCCC4)c(C)o1	none
Cc1c(CCOC(=O)C23CC4CC(CC(C)(C4)C2)C3)sc[n+]1CC(=O)c1ccccc1	none
CCc1ccc(O)c(-c2cc(C(=O)Nc3cccnc3)[nH]n2)c1	none
Cc1ccc(NC(=O)c2ccc(NCCc3ccccc3)c([N+](=O)[O-])c2)cc1F	none
CCCCN1C(=O)C(CC(=O)NCCCCc2ccccc2)CC(C(=O)N2CCCCCC2)=C1C (stereo not drawn)	none (no result: SENP6 block, Apaf1 inhib, SENP7 inh, UBC13 inh, SENP8 block-2)
COc1ccc(C(=O)Nc2nc3ccccc3s2)cc1OC	none
CC1(C)Cc2ccccc2C2CC(O)C(=O)N21 (stereo not drawn)	SENP8 block-1 40
Cc1ccccc1-n1c(C)cc(/C=N/Nc2ccc([N+](=O)[O-])cn2)c1C	SENP8 block-1 60
CCC(=O)NNC(=S)NC(=O)c1ccc(C)cc1	none
O=C(NC1=NCCS1)c1ccccc1Cl	none
Oc1c(N=Nc2nn[nH]n2)ccc2ccccc12	SENP8 block-1 55 (no result: SENP6 block, Apaf1 inhib, SENP7 inh, UBC13 inh, SENP8 block-2)
OCc1cc(C(O)CNCCCCCCOCCCCc2ccccc2)ccc1O (stereo not drawn)	Apaf1 inhib 41.5!
Nc1nc(-c2ccccc2)c(N=Nc2cccnc2)s1	SENP8 block-1 48
C#CCOCCOCCOCCNc1nc(N2CCN(C(=O)[C@H]([C@@H](C)CC)n3cc([C@@H](N)Cc4ccc(O)cc4)nn3)CC2)nc(N2CCN(C(=O)[C@H](Cc3cc4ccccc4[nH]3)n3cc([C@@H](N)C(C)CC)nn3)CC2)n1 (stereo partly drawn)	Apaf1 inhib 49, UBC13 inh 78 (no result: SENP8 block-1)
CC1=NN(c2ccccc2)C(=O)/C1=C\c1sccc1C	none
COc1ccc(/C=N/N=C2/NC(=O)CC(C(=O)O)S2)cc1 (stereo not drawn)	none
C=CCC(NC(=O)N(C)C)(C(=O)OC)C(C)O (stereo not drawn)	none (no result: SENP6 block, Apaf1 inhib, SENP7 inh, UBC13 inh, SENP8 block-2)
COc1ccc(OC)c(-c2nnc3n2N=C(c2ccc(OC)c(OC4CCCC4)c2)CS3)c1	none
C=Cc1ccc(CC2(C)C(=O)Nc3ccc(Cl)cc32)cc1 (stereo not drawn)	none (no result: SENP6 block, Apaf1 inhib, SENP7 inh, UBC13 inh, SENP8 block-2)
COc1cc(/C=C2\SC(=S)N(CC(=O)O)C2=O)ccc1OC(=O)c1ccco1	none
CCCNC(=O)OC[C@H]1O[C@H](CCO/N=C(\C)CCN2CCc3nc(-c4ccccc4)c(-c4ccccc4)cc3C2)C=C[C@@H]1Oc1ccc(OC)cc1	Apaf1 inhib 53 (no result: SENP8 block-1)
Oc1c(C=Nc2cccc3cccnc23)sc2ccccc12	SENP6 block 91.8, SENP7 inh 74.1, SENP8 block-2 86.7 (no result: SENP8 block-1)
C#CCOCCOCCOCCNc1nc(N2CCN(C(=O)[C@H](CCCCN)n3cc(CCCC)nn3)CC2)nc(N2CCN(C(=O)[C@H](Cc3ccc(O)cc3)n3cc(CCO)nn3)CC2)n1	UBC13 inh 90.5
CCOP(=O)(C1=C(O)C(=O)C(C(C)(C)C)=CC1=O)c1ccccc1 (stereo not drawn)	SENP8 block-1 86.9 (no result: SENP6 block, Apaf1 inhib, SENP7 inh, UBC13 inh, SENP8 block-2)
CCOC(=O)C1CCN(C(=O)c2c(C)oc3c2C(=O)c2ccccc2C3=O)CC1	Apaf1 inhib 48, SENP8 block-1 60
O=c1sc2ccccc2c(N2CCCCC2)c1[N+](=O)[O-]	none
Nc1cc(N)c(OCC(F)(F)F)cc1OCC(F)(F)F	Apaf1 inhib 84, SENP8 block-1 85
C#CCOCCOCCOCCNc1nc(N2CCN(C(=O)CCCCCCCCCCNC(=O)[C@H](CCCCN)n3cc(CCO)nn3)CC2)nc(N2CCN(C(=O)CCCCCCCCCCNC(=O)[C@H](CCCN=C(N)N)n3cc(C[C@@H](C)CC)nn3)CC2)n1	Apaf1 inhib 77.7, UBC13 inh 125.2
CN1CCC(N2CCN(C3CN(C4CCCC4)S(=O)(=O)C3)CC2)CC1 (stereo not drawn)	none (no result: SENP6 block, Apaf1 inhib, SENP7 inh, UBC13 inh, SENP8 block-2)
ONc1cccnc1-n1nc(C(F)(F)F)cc1C(F)(F)F	Apaf1 inhib 47 (no result: SENP8 block-1)
COc1cccc(NC(=O)c2nc(SC)ncc2Cl)c1	none
O=C(Nc1ccc(Cl)cn1)Nc1ccc(Cl)cn1	none
COc1cc(OC)cc(-c2nc(-c3ccccc3)no2)c1	none
CCOC(=O)C1=C[C@@H](C(C)(C)C)N(S(=O)(=O)c2ccccc2C)[C@H]1c1ccc(Cl)cc1	none (no result: SENP6 block, Apaf1 inhib, SENP7 inh, UBC13 inh, SENP8 block-2)
CCCCN1C(N)=NC[C@@H]1Cc1ccc(O)cc1	none
COc1ccc(-n2nnnc2C(c2ccccc2)N2CCN(C/C=C/c3ccccc3)CC2)cc1 (stereo not drawn)	none (no result: SENP6 block, Apaf1 inhib, SENP7 inh, UBC13 inh, SENP8 block-2)
CC(C)Oc1cccc(NC(=O)C2(C)CCN2C(C)C)c1 (stereo not drawn)	none (no result: SENP6 block, Apaf1 inhib, SENP7 inh, UBC13 inh, SENP8 block-2)
CSc1cccc(NC(=O)c2ccccn2)c1	SENP6 block 55, SENP7 inh 52 (no result: SENP8 block-1)
CN(Cc1ccc(Cl)cc1Cl)C(=O)C1CC(=O)N(Cc2ccco2)C1 (stereo not drawn)	none (no result: SENP6 block, Apaf1 inhib, SENP7 inh, UBC13 inh, SENP8 block-2)
CCCCNC(=O)C(NC(=O)c1cnc(C)cn1)C(=O)c1ccccc1 (stereo not drawn)	none (no result: SENP6 block, Apaf1 inhib, SENP7 inh, UBC13 inh, SENP8 block-2)
O=C(Nc1ccc(-c2cn3ccccc3n2)cc1)c1cccs1	SENP7 inh 52.2
C[C@@H]1CN([C@H](C)CO)C(=O)c2cc(Br)cnc2O[C@H]1CN(C)C	none (no result: SENP6 block, Apaf1 inhib, SENP7 inh, UBC13 inh, SENP8 block-2)
CC1OC2CC(=O)OC2C2=C1C(=O)c1c(O)cccc1C2=O (stereo not drawn)	SENP8 block-1 99 (no result: SENP6 block, Apaf1 inhib, SENP7 inh, UBC13 inh, SENP8 block-2)
COc1ccc(C2NCCc3c2[nH]c2ccccc32)cc1COc1ccc(F)cc1 (stereo not drawn)	UBC13 inh 47
Cc1cc(C)c(Nc2cc(S(=O)(=O)O)c(N)c3c2C(=O)c2ccccc2C3=O)c(C)c1	SENP8 block-1 48.4 (no result: SENP6 block, Apaf1 inhib, SENP7 inh, UBC13 inh, SENP8 block-2)
